Legend:
[1] = Half life in PBS at 1 uM by LC-MS/MS analysis; format: physicochemical
How it was run: (§1)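 Samples were incubated in phosphate buffer or human plasma and analysed by LC-MS/MS in product ion scan mode. Analyte concentration was monitored over incubation time. The slope of ln(concentration) versus time gave the first-order degradation rate constant k, and t1/2 was calculated from k. Ketoprofen ethyl ester served as a reference to confirm that the plasma batch was enzymatically active.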

[2] = Half life in human plasma at 1 uM by LC-MS/MS analysis; format: ADME, cell-free; how it was run: as §1
[3] = target: T1, ATP-dependent translocase ABCB1 (Homo sapiens, UniProt P08183); assay: Inhibition of P-gp in human K562/DOX cells assessed as drug level causing 50% increase in nuclear pirarubicin concentration incubated for 30 mins by spectroflurometry; format: cell-based; conditions: read-out: I0.5
T1 sequence (P08183 whole entry): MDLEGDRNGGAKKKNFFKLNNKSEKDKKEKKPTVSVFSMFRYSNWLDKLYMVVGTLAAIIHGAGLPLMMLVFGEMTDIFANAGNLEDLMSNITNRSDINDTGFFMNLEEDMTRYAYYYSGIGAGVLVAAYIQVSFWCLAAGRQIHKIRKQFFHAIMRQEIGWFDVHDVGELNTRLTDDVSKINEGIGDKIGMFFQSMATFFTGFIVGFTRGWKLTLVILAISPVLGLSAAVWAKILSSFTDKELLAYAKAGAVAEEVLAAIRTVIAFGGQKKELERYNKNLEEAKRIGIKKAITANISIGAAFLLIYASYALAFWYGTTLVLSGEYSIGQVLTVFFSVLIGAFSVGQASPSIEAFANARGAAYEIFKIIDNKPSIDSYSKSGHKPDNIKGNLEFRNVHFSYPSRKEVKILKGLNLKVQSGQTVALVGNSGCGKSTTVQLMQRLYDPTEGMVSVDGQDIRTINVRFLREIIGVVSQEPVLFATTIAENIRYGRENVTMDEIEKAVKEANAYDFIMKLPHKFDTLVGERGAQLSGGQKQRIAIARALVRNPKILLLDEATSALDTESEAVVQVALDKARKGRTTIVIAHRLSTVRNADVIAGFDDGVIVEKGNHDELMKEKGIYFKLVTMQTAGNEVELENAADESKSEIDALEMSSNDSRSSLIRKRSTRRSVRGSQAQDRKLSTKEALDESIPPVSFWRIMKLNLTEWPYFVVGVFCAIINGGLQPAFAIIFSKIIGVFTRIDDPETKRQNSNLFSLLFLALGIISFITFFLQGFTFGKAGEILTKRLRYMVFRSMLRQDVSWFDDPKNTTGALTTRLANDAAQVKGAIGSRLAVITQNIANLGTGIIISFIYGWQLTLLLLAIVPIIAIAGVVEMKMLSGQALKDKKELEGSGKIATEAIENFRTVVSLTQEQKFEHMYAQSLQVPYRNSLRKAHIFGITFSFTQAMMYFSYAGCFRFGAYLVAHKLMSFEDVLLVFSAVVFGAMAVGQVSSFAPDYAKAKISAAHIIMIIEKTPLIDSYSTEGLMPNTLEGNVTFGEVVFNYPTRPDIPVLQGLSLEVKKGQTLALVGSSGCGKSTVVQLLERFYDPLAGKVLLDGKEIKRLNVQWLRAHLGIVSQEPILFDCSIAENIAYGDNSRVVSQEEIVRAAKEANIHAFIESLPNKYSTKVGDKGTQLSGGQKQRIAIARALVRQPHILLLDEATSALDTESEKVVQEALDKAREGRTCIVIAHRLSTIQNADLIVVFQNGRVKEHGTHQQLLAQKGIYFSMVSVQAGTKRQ
How it was run: (§2)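 Pirarubicin uptake into nuclei was measured in P-gp-overexpressing, doxorubicin-resistant K562/DOX cells. [I]0.5 is the modulator concentration giving a half-maximal increase (α = 0.5) in nuclear pirarubicin concentration. αmax is the maximum increase obtainable in resistant cells. Mean ± SE of three independent experiments.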

[4] = target: T1, ATP-dependent translocase ABCB1; assay: Inhibition of P-gp in human K562/DOX cells assessed as drug level causing maximum increase in nuclear pirarubicin concentration incubated for 30 mins by spectroflurometry relative to control; format: cell-based; conditions: 0.5 h; how it was run: as §2
[5] = Drug degradation in human plasma at 1 uM measured upto 120 mins by LC-MS/MS analysis; format: ADME, cell-free; conditions: 2 h; how it was run: as §1
[6] = target: T1, ATP-dependent translocase ABCB1; assay: Inhibition of P-glycoprotein-mediated Rhodamine-123 efflux in human K562/DOX cells assessed as […] at 1 uM […] by flow cytometry relative to control; format: cell-based; parameters: scale not given: the % may be the effect or the level left; conditions: 0.5 h
How it was run: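 K562/DOX cells were loaded with 5 µM rhodamine-123 for 30 min. They were then washed and held 10 min in rhodamine-free medium, with or without modulator at 1.0 µM. Verapamil at 3.0 µM was the reference. Flow cytometry median fluorescence after efflux was divided by that after uptake and expressed as a percentage. Mean ± SE of three independent experiments.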

[7] = target: T1, ATP-dependent translocase ABCB1; assay: Inhibition of P-glycoprotein-mediated Rhodamine-123 efflux in human K562 cells assessed as Rhodamine-123 accumulation at 1 uM preincubated for 15 mins followed by Rhodamine-123 addition measured after 30 mins by flow cytometry; format: cell-based; conditions: k562, 0.5 h
[8] = target: T1, ATP-dependent translocase ABCB1; assay: Inhibition of P-glycoprotein (unknown origin) in MDCK-MDR1 assessed as inhibtion of calcein-AM transport incubated for 30 mins by fluorescence assay; format: cell-based
[9] = target: T1, ATP-dependent translocase ABCB1; assay: Inhibition of P-glycoprotein (unknown origin) in MDCK-MDR1 assessed as reduction of ATP consumption pre-incubated for 2 hrs followed by substrate addition shaken for 5 mins by luminescence assay; format: cell-based; conditions: mdck-mdr1, 5 min
[10] = target: T2, Broad substrate specificity ATP-binding cassette transporter ABCG2 (Homo sapiens, UniProt Q9UNQ0); assay: Inhibition of BCRP (unknown origin) in MDCK-BCRP assessed as inhibtion of hoechst 33342 transport incubated for 30 mins by fluorescence assay
T2 sequence (Q9UNQ0 whole entry): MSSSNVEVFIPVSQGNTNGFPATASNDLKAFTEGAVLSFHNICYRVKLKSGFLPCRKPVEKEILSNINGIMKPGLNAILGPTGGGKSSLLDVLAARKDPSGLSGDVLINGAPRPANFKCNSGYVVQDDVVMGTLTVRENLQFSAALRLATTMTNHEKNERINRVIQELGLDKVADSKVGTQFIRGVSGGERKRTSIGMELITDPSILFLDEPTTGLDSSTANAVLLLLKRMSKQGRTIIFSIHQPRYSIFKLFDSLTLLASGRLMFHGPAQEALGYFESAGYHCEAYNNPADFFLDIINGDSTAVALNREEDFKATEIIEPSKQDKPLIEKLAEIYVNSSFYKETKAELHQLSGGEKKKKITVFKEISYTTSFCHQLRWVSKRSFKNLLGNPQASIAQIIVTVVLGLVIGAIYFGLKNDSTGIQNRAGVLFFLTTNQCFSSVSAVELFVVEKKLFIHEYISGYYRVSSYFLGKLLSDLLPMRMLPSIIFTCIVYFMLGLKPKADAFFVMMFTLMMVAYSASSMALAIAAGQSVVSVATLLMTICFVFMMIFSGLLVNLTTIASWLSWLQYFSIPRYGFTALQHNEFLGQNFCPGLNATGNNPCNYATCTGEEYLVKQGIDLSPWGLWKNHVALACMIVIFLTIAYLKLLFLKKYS

Row | half-life at 1 µM [1] [h] | half-life at 1 µM [2] [h] | IC50 [3] [nM] | Alpha max [4] | Stability [5] | Activity [6] [%] | inhibition (INH) [7] | EC50 [8] [nM] | inhibition (INH) [9] | EC50 [10] [nM] | SMILES
1 | > 4 | > 4 | – | – | – | – | – | – | – | – | COc1cc(/C=C/C(=O)OCCCCCN(C)CCCOC(=O)c2cc(OC)c(OC)c(OC)c2)cc(OC)c1OC
2 | > 4 | > 4 | 170 | 0.88 | – | – | – | – | – | – | COc1cc(/C=C/C(=O)OCCN(C)CCCCCCCOC(=O)c2c3ccccc3cc3ccccc23)cc(OC)c1OC
3 | > 4 | > 4 | 40 | 0.99 | – | – | – | – | – | – | COc1cc(/C=C/C(=O)OCCCCCCCN(C)CCOC(=O)c2cc(OC)c(OC)c(OC)c2)cc(OC)c1OC
4 | > 4 | 2.05 | 70 | 0.99 | Unstable | – | – | – | – | – | COc1cc(/C=C/C(=O)OCCCCN(C)CCCCCCOC(=O)c2cc(OC)c(OC)c(OC)c2)cc(OC)c1OC
5 | > 4 | > 4 | 40 | 0.94 | – | – | – | – | – | – | COc1cc(/C=C/C(=O)OCCCCN(C)CCCCCOC(=O)c2c3ccccc3cc3ccccc23)cc(OC)c1OC
6 | > 4 | > 4 | 40 | 0.88 | – | 84.7 | Not Active | 260 | Not Active | 3000 | COc1cc(/C=C/C(=O)OCCCN(C)CCCCCCCOC(=O)c2c3ccccc3cc3ccccc23)cc(OC)c1OC
7 | > 4 | > 4 | 190 | 0.77 | – | – | – | – | – | – | COc1cc(/C=C/C(=O)OCCCCCCN(C)CCOC(=O)c2cc(OC)c(OC)c(OC)c2)cc(OC)c1OC
8 | > 4 | > 4 | 50 | 0.99 | – | – | Not Active | 340 | Not Active | 5400 | COc1cc(/C=C/C(=O)OCCCCCCCCN(C)CCOC(=O)c2c3ccccc3cc3ccccc23)cc(OC)c1OC
9 | > 4 | 0.75 | 80 | 0.97 | Unstable | – | – | – | – | – | COc1cc(/C=C/C(=O)OCCCN(C)CCCCCCCOC(=O)c2cc(OC)c(OC)c(OC)c2)cc(OC)c1OC
10 | > 4 | > 4 | 10 | 0.99 | – | – | Not Active | 200 | Active | 16000 | COc1cc(/C=C/C(=O)OCCCCCCN(C)CCCCOC(=O)c2cc(OC)c(OC)c(OC)c2)cc(OC)c1OC
11 | > 4 | 0.683 | – | – | Unstable | – | – | – | – | – | COc1cc(/C=C/C(=O)OCCCN(C)CCCCCOC(=O)c2cc(OC)c(OC)c(OC)c2)cc(OC)c1OC
12 | > 4 | > 4 | 40 | 0.96 | – | – | Not Active | 920 | Not Active | 5100 | COc1cc(/C=C/C(=O)OCCN(C)CCCCCCCCOC(=O)c2c3ccccc3cc3ccccc23)cc(OC)c1OC
13 | > 4 | > 4 | 20 | 0.93 | – | – | Not Active | 300 | Not Active | 3800 | COc1cc(/C=C/C(=O)OCCCCCCCCN(C)CCOC(=O)c2cc(OC)c(OC)c(OC)c2)cc(OC)c1OC
14 | > 4 | > 4 | 30 | 0.99 | – | – | – | – | – | – | COc1cc(/C=C/C(=O)OCCCCCN(C)CCCCOC(=O)c2c3ccccc3cc3ccccc23)cc(OC)c1OC
15 | > 4 | > 4 | 70 | 0.79 | – | – | – | – | – | – | COc1cc(/C=C/C(=O)OCCN(C)CCCCCCCOC(=O)c2cc(OC)c(OC)c(OC)c2)cc(OC)c1OC
16 | > 4 | 0.65 | 390 | 0.99 | Unstable | – | – | – | – | – | COc1cc(/C=C/C(=O)OCCCN(C)CCCCCCOC(=O)c2cc(OC)c(OC)c(OC)c2)cc(OC)c1OC
17 | – | 1.78 | – | – | – | – | – | – | – | – | CCOC(=O)C(C)c1cccc(C(=O)c2ccccc2)c1 (stereo not given)
18 | > 4 | > 4 | 460 | 0.91 | – | – | – | – | – | – | COc1cc(/C=C/C(=O)OCCN(C)CCCCCCOC(=O)c2cc(OC)c(OC)c(OC)c2)cc(OC)c1OC
19 | > 4 | > 4 | 40 | 0.94 | – | – | – | – | – | – | COc1cc(/C=C/C(=O)OCCCCCCN(C)CCOC(=O)c2c3ccccc3cc3ccccc23)cc(OC)c1OC
20 | > 4 | > 4 | 40 | 0.92 | – | – | – | – | – | – | COc1cc(/C=C/C(=O)OCCCN(C)CCCCCCOC(=O)c2c3ccccc3cc3ccccc23)cc(OC)c1OC
21 | > 4 | > 4 | 100 | 0.94 | – | – | – | – | – | – | COc1cc(/C=C/C(=O)OCCCCCN(C)CCCCOC(=O)c2cc(OC)c(OC)c(OC)c2)cc(OC)c1OC
22 | > 4 | > 4 | 270 | 0.99 | Stable | – | – | – | – | – | COc1cc(/C=C/C(=O)OCCCCN(C)CCCCCOC(=O)c2cc(OC)c(OC)c(OC)c2)cc(OC)c1OC
23 | > 4 | > 4 | 200 | 0.79 | – | – | – | – | – | – | COc1cc(/C=C/C(=O)OCCN(C)CCCCCCOC(=O)c2c3ccccc3cc3ccccc23)cc(OC)c1OC
24 | > 4 | > 4 | 20 | 0.98 | – | – | – | – | – | – | COc1cc(/C=C/C(=O)OCCCCCCCN(C)CCOC(=O)c2c3ccccc3cc3ccccc23)cc(OC)c1OC
25 | > 4 | > 4 | 40 | 0.91 | – | – | Not Active | 220 | Not Active | 4500 | COc1cc(/C=C/C(=O)OCCN(C)CCCCCCCCOC(=O)c2cc(OC)c(OC)c(OC)c2)cc(OC)c1OC
26 | > 4 | > 4 | 10 | 0.95 | – | 64.6 | Not Active | 850 | Active | 3300 | COc1cc(/C=C/C(=O)OCCCCN(C)CCCCCCOC(=O)c2c3ccccc3cc3ccccc23)cc(OC)c1OC
27 | > 4 | > 4 | – | – | – | – | – | – | – | – | COc1cc(/C=C/C(=O)OCCCCCN(C)CCCCCOC(=O)c2cc(OC)c(OC)c(OC)c2)cc(OC)c1OC
28 | > 4 | > 4 | 10 | 0.93 | – | – | Not Active | 230 | Not Active | 3900 | COc1cc(/C=C/C(=O)OCCCCCCCN(C)CCCOC(=O)c2c3ccccc3cc3ccccc23)cc(OC)c1OC
29 | > 4 | > 4 | 240 | 0.9 | – | – | – | – | – | – | COc1cc(/C=C/C(=O)OCCCCCCN(C)CCCOC(=O)c2cc(OC)c(OC)c(OC)c2)cc(OC)c1OC
30 | > 4 | > 4 | 30 | 0.99 | – | – | – | – | – | – | COc1cc(/C=C/C(=O)OCCCCCCN(C)CCCOC(=O)c2c3ccccc3cc3ccccc23)cc(OC)c1OC

Reference: ChEMBL document CHEMBL4393665 (Eur J Med Chem, 2019)
